Reference: ChEMBL document CHEMBL2417412, “Design, synthesis, and structure-activity relationships of dihydrofuran-2-one and dihydropyrrol-2-one derivatives as novel benzoxazin-3-one-based mineralocorticoid receptor antagonists” (Bioorg Med Chem, 2013)
pIC50: −log10 of the molar value.

Experiments:
Androgen receptor = biological target: T1, Androgen receptor (Homo sapiens, UniProt P10275); assay: Displacement of [3H]-Testosterone from human AR expressed in 293 cells after 16 hrs by scintillation counting; type: cell-based, HEK293
T1 sequence (P10275 whole entry): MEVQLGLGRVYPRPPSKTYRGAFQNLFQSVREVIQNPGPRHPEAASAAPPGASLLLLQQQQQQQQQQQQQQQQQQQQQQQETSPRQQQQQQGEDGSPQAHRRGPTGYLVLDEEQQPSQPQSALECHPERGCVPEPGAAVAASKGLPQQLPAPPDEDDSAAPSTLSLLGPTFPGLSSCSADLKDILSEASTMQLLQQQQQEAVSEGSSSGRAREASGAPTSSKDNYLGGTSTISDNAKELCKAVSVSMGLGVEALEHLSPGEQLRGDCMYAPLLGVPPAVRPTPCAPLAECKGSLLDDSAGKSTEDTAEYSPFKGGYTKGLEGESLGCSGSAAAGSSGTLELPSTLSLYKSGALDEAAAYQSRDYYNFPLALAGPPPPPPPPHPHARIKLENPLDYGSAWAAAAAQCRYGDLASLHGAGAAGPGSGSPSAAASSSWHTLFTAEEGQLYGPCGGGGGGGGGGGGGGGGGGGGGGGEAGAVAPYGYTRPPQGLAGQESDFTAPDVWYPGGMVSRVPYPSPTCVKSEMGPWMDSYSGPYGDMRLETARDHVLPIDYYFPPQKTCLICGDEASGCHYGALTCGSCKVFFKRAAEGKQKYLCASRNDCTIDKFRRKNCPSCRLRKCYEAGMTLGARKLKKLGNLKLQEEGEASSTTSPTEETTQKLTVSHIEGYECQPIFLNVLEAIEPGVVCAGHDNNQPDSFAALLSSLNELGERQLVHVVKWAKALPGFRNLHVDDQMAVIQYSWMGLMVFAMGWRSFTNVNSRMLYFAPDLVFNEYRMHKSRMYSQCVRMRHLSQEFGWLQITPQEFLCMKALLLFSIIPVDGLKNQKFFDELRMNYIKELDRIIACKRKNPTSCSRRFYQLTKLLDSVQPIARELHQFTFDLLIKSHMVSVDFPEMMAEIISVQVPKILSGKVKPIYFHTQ
In short: (§1)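 These followed the MR cytosolic binding protocol (transfected 293 cells, TEGM buffer pH 7.2, 16 h at 4 °C, charcoal separation, scintillation counting of supernatant). The ligand was [3H]-dexamethasone for GR and [3H]-testosterone for AR. Concentrations were run in duplicate; IC50 taken as the mean of duplicate experiments from concentration-response curves.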

Glucocorticoid receptor = biological target: T2, Glucocorticoid receptor (Homo sapiens, UniProt P04150); assay: Displacement of [3H]-Dexamethasone human GR expressed in 293 cells after 16 hrs by scintillation counting; type: cell-based, HEK293; in short: as §1
T2 sequence (P04150 whole entry): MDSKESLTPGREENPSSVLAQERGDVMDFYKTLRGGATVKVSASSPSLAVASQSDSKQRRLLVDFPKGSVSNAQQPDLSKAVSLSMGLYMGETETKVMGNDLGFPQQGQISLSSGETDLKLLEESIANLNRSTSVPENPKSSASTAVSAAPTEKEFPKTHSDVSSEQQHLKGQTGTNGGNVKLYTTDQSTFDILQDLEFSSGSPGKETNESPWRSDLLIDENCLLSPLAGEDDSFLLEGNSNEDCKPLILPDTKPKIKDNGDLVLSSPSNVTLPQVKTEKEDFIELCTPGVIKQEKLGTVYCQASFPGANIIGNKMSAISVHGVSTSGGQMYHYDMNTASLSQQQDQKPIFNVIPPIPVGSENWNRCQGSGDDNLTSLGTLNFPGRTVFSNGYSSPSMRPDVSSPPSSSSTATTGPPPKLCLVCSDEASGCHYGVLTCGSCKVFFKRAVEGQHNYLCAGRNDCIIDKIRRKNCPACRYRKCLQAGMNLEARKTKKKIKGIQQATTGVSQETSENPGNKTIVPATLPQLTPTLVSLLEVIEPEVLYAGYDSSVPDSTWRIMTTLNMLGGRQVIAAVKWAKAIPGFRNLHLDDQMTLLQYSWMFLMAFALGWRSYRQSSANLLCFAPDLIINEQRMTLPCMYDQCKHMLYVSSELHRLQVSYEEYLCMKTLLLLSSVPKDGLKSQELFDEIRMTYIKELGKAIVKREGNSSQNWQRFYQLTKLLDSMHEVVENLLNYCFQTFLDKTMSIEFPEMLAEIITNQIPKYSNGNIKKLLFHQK

Progesterone receptor = biological target: T3, Progesterone receptor (Homo sapiens, UniProt P06401); assay: Displacement of [3H]-Progesterone from human PR expressed in 293 cells after 16 hrs by scintillation counting; type: cell-based, HEK293
T3 sequence (P06401 whole entry): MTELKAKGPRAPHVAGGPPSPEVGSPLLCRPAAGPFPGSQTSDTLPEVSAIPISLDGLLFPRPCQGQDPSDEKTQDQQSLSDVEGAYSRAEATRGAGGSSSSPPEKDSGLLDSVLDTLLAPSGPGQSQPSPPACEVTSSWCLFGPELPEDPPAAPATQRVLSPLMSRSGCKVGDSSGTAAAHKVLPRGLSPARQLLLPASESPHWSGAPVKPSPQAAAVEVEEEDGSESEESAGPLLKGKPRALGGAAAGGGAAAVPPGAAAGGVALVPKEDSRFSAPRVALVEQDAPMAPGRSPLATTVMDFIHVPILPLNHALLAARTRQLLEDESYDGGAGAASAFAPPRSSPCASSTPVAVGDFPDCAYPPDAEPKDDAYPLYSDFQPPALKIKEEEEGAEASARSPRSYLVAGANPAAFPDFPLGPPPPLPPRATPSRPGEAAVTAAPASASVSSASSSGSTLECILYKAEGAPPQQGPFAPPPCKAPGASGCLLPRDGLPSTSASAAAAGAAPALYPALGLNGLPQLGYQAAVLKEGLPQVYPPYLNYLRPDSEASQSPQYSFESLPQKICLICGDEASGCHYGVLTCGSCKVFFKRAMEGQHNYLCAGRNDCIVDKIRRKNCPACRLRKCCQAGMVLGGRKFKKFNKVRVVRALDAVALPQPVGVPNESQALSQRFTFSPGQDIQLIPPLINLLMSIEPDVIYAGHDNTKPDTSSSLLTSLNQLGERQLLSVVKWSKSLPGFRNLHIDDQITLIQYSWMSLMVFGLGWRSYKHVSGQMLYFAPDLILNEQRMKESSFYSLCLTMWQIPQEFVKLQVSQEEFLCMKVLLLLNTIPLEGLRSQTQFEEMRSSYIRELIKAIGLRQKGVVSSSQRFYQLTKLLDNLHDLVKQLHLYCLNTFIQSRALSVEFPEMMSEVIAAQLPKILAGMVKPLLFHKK
In short: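 The PR assay ran like the MR cytosolic binding assay from transfected 293 cells, with 5 nM [3H]-progesterone as ligand. Incubation was 16 h at 4 °C in TEGM buffer pH 7.2, followed by dextran/gelatin-charcoal removal of free label and scintillation counting of the supernatant. Concentrations were run in duplicate; IC50 taken as the mean of duplicate experiments from concentration-response curves.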

[1] = biological target: T4, Mineralocorticoid receptor (Homo sapiens, UniProt P08235); assay: Displacement of [3H]-Aldosterone from human MR expressed in 293 cells after 16 hrs by scintillation counting; type: cell-based, HEK293
T4 sequence (P08235 whole entry): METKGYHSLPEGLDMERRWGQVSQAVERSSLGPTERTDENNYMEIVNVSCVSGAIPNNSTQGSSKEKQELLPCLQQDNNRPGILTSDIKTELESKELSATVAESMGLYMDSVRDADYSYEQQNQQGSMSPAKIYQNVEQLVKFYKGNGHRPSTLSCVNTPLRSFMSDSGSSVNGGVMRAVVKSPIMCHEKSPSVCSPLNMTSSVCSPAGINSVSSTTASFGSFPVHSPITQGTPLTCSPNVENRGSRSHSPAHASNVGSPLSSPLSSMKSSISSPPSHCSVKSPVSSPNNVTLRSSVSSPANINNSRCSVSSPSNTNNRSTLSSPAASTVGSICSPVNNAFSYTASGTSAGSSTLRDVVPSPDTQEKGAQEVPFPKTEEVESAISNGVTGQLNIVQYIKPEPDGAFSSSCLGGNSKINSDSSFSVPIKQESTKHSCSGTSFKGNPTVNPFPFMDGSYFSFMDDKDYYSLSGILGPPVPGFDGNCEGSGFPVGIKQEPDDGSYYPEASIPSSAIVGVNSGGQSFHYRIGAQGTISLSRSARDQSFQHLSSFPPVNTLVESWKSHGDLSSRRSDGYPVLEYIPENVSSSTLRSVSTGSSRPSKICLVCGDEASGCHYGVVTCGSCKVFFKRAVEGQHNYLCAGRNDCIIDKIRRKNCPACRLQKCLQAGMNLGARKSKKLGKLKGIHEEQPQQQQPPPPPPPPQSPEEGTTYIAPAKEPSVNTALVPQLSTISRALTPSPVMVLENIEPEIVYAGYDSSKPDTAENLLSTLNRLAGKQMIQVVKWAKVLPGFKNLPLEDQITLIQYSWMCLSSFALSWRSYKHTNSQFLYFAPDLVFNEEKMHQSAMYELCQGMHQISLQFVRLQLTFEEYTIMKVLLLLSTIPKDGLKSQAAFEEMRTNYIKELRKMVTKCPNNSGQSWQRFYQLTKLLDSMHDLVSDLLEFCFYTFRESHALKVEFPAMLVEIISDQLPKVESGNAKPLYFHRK
In short: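 Cytosolic protein (0.75-1.5 mg/mL) from FreeStyle 293 cells transiently transfected with human MR was incubated for 16 h at 4 °C with 10 nM [3H]-aldosterone and serially diluted compound in TEGM buffer (Tris pH 7.2, EDTA, glycerol, DTT, molybdate, protease inhibitors). Free ligand was removed with dextran/gelatin-coated charcoal and the supernatant counted. Nonspecific binding used 100 µM cold aldosterone. Duplicates; IC50 from curve fit.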

HEK293 [2] = assay: Selectivity ratio of IC50 for human PR expressed in 293 cells to IC50 for human MR expressed in 293 cells; type: cell-based
HEK293 [3] = assay: Selectivity ratio of IC50 for human GR expressed in 293 cells to IC50 for human MR expressed in 293 cells; type: cell-based
[4] = biological target: T4, Mineralocorticoid receptor; assay: Antagonist activity at MR (unknown origin) expressed in COS1 cells after 1 day by luciferase reporter gene assay; type: cell-based, COS-1
In short: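 Human MR plasmid, MMTV-luciferase reporter and pRL-TK were lipofected into COS-1 cells, which were cultured for 1 day. Cells were then reseeded in low-glucose D-MEM with 0.1% BSA. Serial compound concentrations were added with 1 nM aldosterone (final) for 1 day at 37 °C in 5% CO2. Luciferase was read, and IC50 came from a sigmoidal fit.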

HEK293 [5] = assay: Selectivity ratio of IC50 for human AR expressed in 293 cells to IC50 for human MR expressed in 293 cells; type: cell-based

| SMILES | pIC50 (Androgen receptor) | pIC50 (Glucocorticoid receptor) | pIC50 (Progesterone receptor) | pIC50 [1] | Ratio IC50 (HEK293 [2]) | Ratio IC50 (HEK293 [3]) | pIC50 [4] | Ratio IC50 (HEK293 [5]) |
| --- | --- | --- | --- | --- | --- | --- | --- | --- |
| CCN1C(=O)C(c2ccc(F)cc2)=C(c2ccc3c(c2)NC(=O)CO3)C1C (configuration not stated) | < 5.00 | 5.80 | 6.11 | 7.48 | – | – | – | – |
| CC1OC(=O)C(c2ccc(F)cc2)=C1c1ccc2c(c1)NC(=O)CO2 (racemic) | < 5.00 | 5.42 | 6.13 | – | – | – | – | – |
| CC1NC(=O)C(c2ccc(F)cc2)=C1c1cc(Cl)c2c(c1)NC(=O)CO2 (configuration not stated) | < 5.00 | 5.96 | 5.80 | 7.64 | – | – | – | – |
| Cc1cc(C2=C(c3ccc(F)cc3)C(=O)NC2C)cc2c1OCC(=O)N2 (configuration not stated) | < 5.00 | 5.31 | < 5.00 | 7.37 | > 200 | 100 | 7.08 | > 200 |
| CC1(C)OC(=O)C(c2ccc(F)cc2)=C1c1ccc2c(c1)NC(=O)CO2 | < 5.00 | 5.33 | 6.00 | 5.92 | – | – | – | – |
| CC1NC(=O)C(c2ccc(F)cc2)=C1c1ccc2c(c1)NC(=O)CO2 (configuration not stated) | < 5.00 | 5.04 | 5.25 | 7.03 | – | – | – | – |
| CC1(F)OC(=O)C(c2ccc(F)cc2)=C1c1ccc2c(c1)NC(=O)CO2 (configuration not stated) | < 5.00 | < 5.00 | 5.30 | 6.26 | – | – | – | – |
| CC1C(c2ccc3c(c2)NC(=O)CO3)=C(c2ccc(F)cc2)C(=O)N1C (configuration not stated) | < 5.00 | 5.68 | 7.21 | 6.77 | – | – | – | – |
| CCC1OC(=O)C(c2ccc(F)cc2)=C1c1ccc2c(c1)NC(=O)CO2 (configuration not stated) | < 5.00 | 5.70 | 5.66 | 5.92 | – | – | – | – |
| O=C1COc2ccc(C3=C(c4ccc(F)cc4F)C(=O)OC3)cc2N1 | < 5.00 | < 5.00 | 5.34 | – | – | – | – | – |
| Cc1cc(F)ccc1C1=C(c2ccc3c(c2)NC(=O)CO3)COC1=O | < 5.00 | < 5.00 | 5.74 | 6.12 | – | – | – | – |
| O=C1COc2ccc(C3=C(c4ccc(F)cc4)C(=O)OC3)cc2N1 | < 5.00 | < 5.00 | < 5.00 | 6.30 | – | – | – | – |
| CC1C(c2ccc3c(c2)NC(=O)CO3)=C(c2ccc(F)cc2)C(=O)N1C1CC1 (configuration not stated) | < 5.00 | 5.66 | 6.40 | 7.17 | – | – | – | – |
| CC1NC(=O)C(c2ccc(F)cc2)=C1c1cc(F)c2c(c1)NC(=O)CO2 (configuration not stated) | < 5.00 | 5.30 | 5.49 | 7.04 | – | – | – | – |
| CC1C(c2ccc3c(c2)NC(=O)CO3)=C(c2ccc(F)cc2)C(=O)N1CCO (configuration not stated) | < 5.00 | < 5.00 | < 5.00 | 5.80 | – | – | – | – |
